According to publication PMC6930011 (Journal of the American Chemical Society, 2019):
Where no end group is shown, it is not given here.

How the values were obtained:
PTHR1 = assay type: cell-based; conditions: HEK293 cells stably expressing HA-tagged PTHR1
hPTHR1 = assay: Washout assay of cAMP signaling duration; assay type: cell-based, human; conditions: excess PTHR1 antagonist (D)Trp^12,Tyr^34-bPTH(7-34) during washout; 1 nM agonist
In short: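 HEK293 cells stably expressing hPTHR1, with β-arrestin at endogenous levels, were stimulated with 1 nM agonist for a defined period. Agonist was then washed off and cAMP monitored during the ligand-off phase, with excess antagonist present after washout and, in some runs, BA1 added as well. Output was area under curve, normalized to PTH(1-34)-NH2 at 1 nM. Data were mean ± s.e.m. from n = 3–4 independent experiments, compared by one-way ANOVA.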

human PTHR1 = assay: cAMP production, GloSensor assay in HEK-293 cells stably expressing human PTHR1; assay type: cell-based; conditions: relative to PTH(1-34)-NH2; Figure S2

PTH(1-34)-NH2
co-IP of the PTHR1 and endogenous β-arrestin (PTHR1): effectively induced co-IP
effect of antagonist after washout on duration and extent of cAMP production (hPTHR1): only a modest drop

Trp^1-PTHrP(1-36)-NH2 (WVSEHQLLHDKGKSIQDLRRRFFLHHLIAEIHTAEI-NH2; UniProt P12272 37-72, looked up, variant A1W)
potency in stimulating cAMP production, fold less potent than PTH(1-34)-NH2 (human PTHR1): ~ 5 fold

Tyr^1-PTH(1-34)-NH2 (YVSEIQLMHNLGKHLNSMERVEWLRKKLQDVHNF-NH2; UniProt P01270 32-65, looked up, variant S1Y)
potency in stimulating cAMP production, fold less potent than PTH(1-34)-NH2 (human PTHR1): ~ 5 fold
